# Assay results reported in PMC8861424 (Molecular Therapy Oncolytics, 2022).
# pIC50: −log10 of the molar value.
# Experiments:
# [1] = Body weight and tolerability in xenograft mice; type: in vivo, mouse
# [2] = test system: VEGF165-induced Primary HUVECs; assay: VEGF165-induced HUVEC proliferation; type: cell-based; details: Homo sapiens, 72 h, read-out: IC50, cell proliferation
# [3] = test system: MV-4-11 xenograft tumors; assay: Mouse xenograft tumor growth; type: in vivo; details: oral
# How it was run: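 Male athymic BALB/c nude mice, 6 weeks old, injected subcutaneously with 5 × 10⁶ MV-4-11 cells in the flank next to the right forelimb. […] Oral dosing at various doses for 3–4 weeks. Percent tumor growth inhibition calculated. Study repeated twice. Mean ± SD; ANOVA/t test.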
# [4] = test system: HT-29; assay: Cancer cell proliferation assay; type: cell-based; details: Homo sapiens, HT-29, 72 h, read-out: IC50, cell proliferation
# [5] = test system: microvessel density (CD31); assay: Microvessel density by CD31 immunofluorescent staining in xenograft models; type: in vivo, mouse; details: for microvessel density (MVD), CD31 staining: mouse xenograft models
# How it was run: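 Xenograft tumor paraffin sections (8 μm) rehydrated and treated 30 min in Tris/EDTA, then blocked with PBS/0.3% Triton X. Primary rabbit anti-mouse CD31 (1:100) at 4°C overnight. Secondary Alexa Fluor 488 goat anti-rabbit IgG (1:50) for 2 h. MVD quantified from fluorescence images: five slides, four ×200 fields each.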
# [6] = test system: BxPC-3; assay: Cancer cell proliferation assay; type: cell-based; details: Homo sapiens, BXPC-3, 72 h, read-out: IC50, cell proliferation
# [7] = test system: choroidal neovascularization; assay: Matrigel-induced choroidal neovascularization model; type: in vivo; details: rat, days 10-20 after Matrigel injection, n = 6
# How it was run: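 Rats anesthetized with ketamine (40 mg/kg IP) and xylazine (6 mg/kg IP), then given a subretinal injection of 1.2 μL Matrigel diluted 3:1 with PBS. Test compound at 10 or 30 mg/kg on days 10–20 after injection; controls untreated. Rats perfused with PBS, DiI and 4% paraformaldehyde. Eyes cut in 100 μm serial sections and viewed by confocal microscopy. CNV area = summed section width × thickness. Mean ± SD; ANOVA/t test.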
# [8] = test system: KDR phosphorylation of HUVECs; assay: VEGF-induced KDR phosphorylation of HUVECs; type: cell-based, human; details: Figure S1
# [9] = test system: ABCG2; details: cited from earlier work
# [10] = target: FLT3 (Homo sapiens, UniProt P36888); assay: KINOMEscan competition kinase binding assay
# [11] = test system: A375; assay: Cancer cell proliferation assay; type: cell-based; details: Homo sapiens, A-375, 72 h, read-out: IC50, cell proliferation
# [12] = test system: CNV lesions; details: laser-induced CNV rat model; oral administration; cited from earlier work
# [13] = compared with other TKIs; cited from earlier work
# [14] = test system: 786-O; assay: Cancer cell proliferation assay; type: cell-based; details: Homo sapiens, 786-0, 72 h, read-out: IC50, cell proliferation
# [15] = test system: Primary HUVECs; assay: In vitro HUVEC tube formation assay; type: cell-based, human; details: at both 50 and 100 nM; VEGF165 30 ng/mL, 3 h
# [16] = test system: KDR, FLT3, and C-Kit; assay: KINOMEscan IC50 compared with sunitinib; type: binding, human
# [17] = test system: VEGF165-induced HUVEC cell lines; assay: VEGF165-induced HUVEC proliferation; type: cell-based; details: Homo sapiens, 72 h, read-out: IC50, cell proliferation
# [18] = target: C-Kit (Homo sapiens, UniProt P10721); assay: KINOMEscan competition kinase binding assay
# [19] = test system: A549 xenograft tumors; assay: Mouse xenograft tumor growth; type: in vivo; details: dose-dependent (abstract only)
# [20] = test system: MV-4-11; assay: Cancer cell proliferation assay; type: cell-based; details: Homo sapiens, MV4-11, 72 h, read-out: IC50, cell proliferation
# [21] = test system: A549; assay: Cancer cell proliferation assay; type: cell-based; details: Homo sapiens, A549, 72 h, read-out: IC50, cell proliferation
# [22] = test system: HT-29 xenograft tumors; assay: Mouse xenograft tumor growth; type: in vivo; details: HT-29-cell-derived xenograft models; oral
# How it was run: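 Two-step HT-29 xenograft in BALB/c nude mice. First, 5 × 10⁶ cells injected subcutaneously and grown to 100–300 mm³. Tumors then excised, minced into 1 mm³ pieces and implanted in the flank of new mice, then grown to 100–300 mm³. […] Oral dosing for 3–4 weeks. Percent tumor growth inhibition calculated. Study repeated once.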
# [23] = target: PDGFRβ (Homo sapiens, UniProt P09619); assay: KINOMEscan competition kinase binding assay
# [24] = test system: HCT-116; assay: Cancer cell proliferation assay; type: cell-based; details: Homo sapiens, HCT-116, 72 h, read-out: IC50, cell proliferation
# [25] = test system: Primary HUVECs; assay: HUVEC proliferation without VEGF165; type: cell-based; details: Homo sapiens, 72 h, read-out: IC50, cell proliferation
# How it was run: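 HUVECs grown in F-12 with 10% FBS, 18 U/mL heparin and 30 μg/mL ECGS. Seeded at 10,000 cells/well in triplicate and left to adhere overnight, then starved 24 h in 0.1% FBS. Test compound at 0.8, 3, 11.8, 46.8 and […] in 0.1% FBS, with no VEGF165 added. MTS absorbance read at 490 nm after 72 h. IC50 = concentration halving absorbance versus control.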
# FLT3, sequence (P36888 27-993): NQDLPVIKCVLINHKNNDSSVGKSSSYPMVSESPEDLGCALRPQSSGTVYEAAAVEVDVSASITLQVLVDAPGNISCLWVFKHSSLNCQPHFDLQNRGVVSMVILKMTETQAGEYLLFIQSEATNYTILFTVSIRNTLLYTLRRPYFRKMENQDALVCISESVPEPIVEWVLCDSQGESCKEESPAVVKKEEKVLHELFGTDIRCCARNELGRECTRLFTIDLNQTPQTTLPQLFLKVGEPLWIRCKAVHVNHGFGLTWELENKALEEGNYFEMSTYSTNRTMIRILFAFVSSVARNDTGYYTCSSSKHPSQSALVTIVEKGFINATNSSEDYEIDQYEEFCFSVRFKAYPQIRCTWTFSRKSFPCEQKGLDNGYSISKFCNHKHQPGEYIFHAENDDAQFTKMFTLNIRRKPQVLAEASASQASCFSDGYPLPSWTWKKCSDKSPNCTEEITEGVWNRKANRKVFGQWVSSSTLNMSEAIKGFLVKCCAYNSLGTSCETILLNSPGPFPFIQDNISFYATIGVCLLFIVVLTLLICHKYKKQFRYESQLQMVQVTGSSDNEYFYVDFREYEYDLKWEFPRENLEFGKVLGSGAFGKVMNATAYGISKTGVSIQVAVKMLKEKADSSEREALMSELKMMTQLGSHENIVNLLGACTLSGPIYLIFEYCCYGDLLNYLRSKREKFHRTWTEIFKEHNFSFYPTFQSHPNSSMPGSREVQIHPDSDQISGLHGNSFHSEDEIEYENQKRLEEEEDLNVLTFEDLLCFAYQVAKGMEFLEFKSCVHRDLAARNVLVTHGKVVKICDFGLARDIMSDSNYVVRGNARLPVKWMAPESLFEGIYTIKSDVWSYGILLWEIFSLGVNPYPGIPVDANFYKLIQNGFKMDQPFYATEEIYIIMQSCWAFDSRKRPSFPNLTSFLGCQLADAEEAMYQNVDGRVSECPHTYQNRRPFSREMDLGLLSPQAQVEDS
# C-Kit, sequence (P10721 26-976): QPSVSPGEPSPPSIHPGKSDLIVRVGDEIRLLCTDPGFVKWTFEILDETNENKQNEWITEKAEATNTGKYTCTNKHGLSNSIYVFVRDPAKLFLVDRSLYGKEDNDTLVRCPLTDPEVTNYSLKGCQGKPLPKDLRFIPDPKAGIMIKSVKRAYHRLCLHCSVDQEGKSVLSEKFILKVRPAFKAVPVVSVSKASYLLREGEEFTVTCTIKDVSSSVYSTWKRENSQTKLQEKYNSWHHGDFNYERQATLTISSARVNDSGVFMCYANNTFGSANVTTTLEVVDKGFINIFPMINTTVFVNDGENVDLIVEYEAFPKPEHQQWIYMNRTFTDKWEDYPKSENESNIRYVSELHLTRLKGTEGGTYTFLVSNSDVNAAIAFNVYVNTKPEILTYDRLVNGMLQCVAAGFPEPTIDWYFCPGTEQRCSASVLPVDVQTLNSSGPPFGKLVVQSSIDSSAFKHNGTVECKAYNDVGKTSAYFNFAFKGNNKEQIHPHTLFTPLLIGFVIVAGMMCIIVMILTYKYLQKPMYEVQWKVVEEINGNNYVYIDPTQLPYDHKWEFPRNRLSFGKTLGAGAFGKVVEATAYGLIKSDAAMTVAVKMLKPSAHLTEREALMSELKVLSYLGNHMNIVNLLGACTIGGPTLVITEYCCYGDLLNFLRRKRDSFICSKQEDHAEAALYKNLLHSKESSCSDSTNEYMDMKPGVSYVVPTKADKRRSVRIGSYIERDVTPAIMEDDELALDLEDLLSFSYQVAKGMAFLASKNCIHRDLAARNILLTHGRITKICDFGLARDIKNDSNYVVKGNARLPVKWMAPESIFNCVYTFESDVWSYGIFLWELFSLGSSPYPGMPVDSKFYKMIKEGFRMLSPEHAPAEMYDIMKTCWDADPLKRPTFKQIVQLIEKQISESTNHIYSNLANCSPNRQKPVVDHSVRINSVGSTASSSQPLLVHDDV
# PDGFRβ, sequence (P09619 33-1106): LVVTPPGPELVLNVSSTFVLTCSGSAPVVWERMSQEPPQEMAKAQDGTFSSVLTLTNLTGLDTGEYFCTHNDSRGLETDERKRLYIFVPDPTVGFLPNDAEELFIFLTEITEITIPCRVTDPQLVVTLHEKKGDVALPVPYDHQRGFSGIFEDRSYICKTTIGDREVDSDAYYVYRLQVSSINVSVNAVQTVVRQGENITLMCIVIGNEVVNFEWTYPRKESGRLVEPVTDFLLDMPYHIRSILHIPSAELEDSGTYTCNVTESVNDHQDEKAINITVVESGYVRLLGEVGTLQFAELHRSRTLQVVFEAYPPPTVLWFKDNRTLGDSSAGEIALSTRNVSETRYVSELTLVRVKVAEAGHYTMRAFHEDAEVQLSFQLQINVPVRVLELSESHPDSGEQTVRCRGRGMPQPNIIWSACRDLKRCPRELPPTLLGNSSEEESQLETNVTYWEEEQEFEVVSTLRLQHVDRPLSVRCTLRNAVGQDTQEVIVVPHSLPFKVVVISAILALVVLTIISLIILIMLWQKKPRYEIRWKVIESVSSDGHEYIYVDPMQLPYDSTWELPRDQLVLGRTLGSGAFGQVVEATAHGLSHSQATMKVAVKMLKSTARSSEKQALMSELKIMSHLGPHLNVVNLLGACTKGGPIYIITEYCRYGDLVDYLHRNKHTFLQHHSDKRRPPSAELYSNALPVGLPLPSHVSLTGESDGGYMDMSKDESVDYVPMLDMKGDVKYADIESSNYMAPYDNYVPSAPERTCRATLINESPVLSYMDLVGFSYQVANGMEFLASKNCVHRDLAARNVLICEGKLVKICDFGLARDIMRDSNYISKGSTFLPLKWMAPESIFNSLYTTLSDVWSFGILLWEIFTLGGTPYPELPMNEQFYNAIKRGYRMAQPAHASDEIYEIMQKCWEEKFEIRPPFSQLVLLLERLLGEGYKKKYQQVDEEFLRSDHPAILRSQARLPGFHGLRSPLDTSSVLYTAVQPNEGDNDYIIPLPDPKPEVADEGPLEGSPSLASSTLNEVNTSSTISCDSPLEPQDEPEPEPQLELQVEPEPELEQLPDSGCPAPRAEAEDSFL
Compound,pIC50 [2],pIC50 [4],"microvessel density (MVD), CD31 staining [5]",pIC50 [6],pIC50 [11],pIC50 [14],pIC50 [17],pIC50 [20],pIC50 [21],pIC50 [24],pIC50 [25],also measured
Cc1[nH]c(/C=C2\C(=O)Nc3ccc(F)cc32)c(C)c1C(=O)N[C@H]1CCN(C(=O)N(C)C)C1 [Vorolanib],7.03,< 5.05,suppressed the MVD of the mouse in a dose-dependent manner,< 5.05,< 5.05,< 5.05,7.19,6.85,< 5.05,< 5.05,< 5.70,"body weight loss / toxicity ([1]; orally administered vorolanib): no obvious body weight loss or other significant toxicity observed; tumor growth inhibition ([3]; 10 mg/kg bid): began to show significant inhibition; tumor regression ([3]; 80 mg/kg bid): tumors completely disappeared; microvessel density (MVD) inhibitory activity ([5]; high-dose vorolanib 160 mg/kg twice daily [bid]): comparable with sunitinib; CNV area ([7]; 10 mg/kg): 493.58 ± 317.17 × 10^3 μm^2; CNV area ([7]; 30 mg/kg): 357.70 ± 276.97 × 10^3 μm^2; VEGF-induced KDR phosphorylation of HUVECs [8]: inhibited the VEGF-induced KDR phosphorylation of HUVECs; drug efflux function of ABCG2 [9]: inhibition of the drug efflux function of ABCG2; pIC50 [10]: 9.20; CNV lesions [12]: could reduce CNV lesions; half-life [13]: shorter half-life; tissue accumulation [13]: limited tissue accumulation; VEGF165-induced tube formation of HUVECs [15]: inhibited the VEGF165-induced tube formation of HUVECs, in vitro, with inhibitory strengths comparable with that of sunitinib; IC50 fold lower than those of sunitinib [16]: 4.7- to 15.4 fold; pIC50 [18]: 9.85; tumor growth [19]: inhibited tumor growth; efficacious dose [22]: 40–160 mg/kg bid; pIC50 [23]: 9.89"
"CCN(CC)CCNC(=O)c1c(C)[nH]c(/C=C2\C(=O)Nc3ccc(F)cc32)c1C [Sunitinib, reference compound]",7.90,5.35,significantly inhibited,5.30,5.54,5.22,7.40,7.83,5.35,5.60,–,body weight loss ([1]; 40 mg/kg qd): severe body weight loss
"CN[C@@H]1C[C@H]2O[C@@](C)([C@@H]1OC)n1c3ccccc3c3c4c(c5c6ccccc6n2c5c31)C(=O)NC4 [Staurosporine, reference compound]",–,–,–,–,–,–,–,–,–,–,8.09,–
